In ChEMBL document CHEMBL4513216, “Probing the Open Global Health Chemical Diversity Library for Multistage-Active Starting Points for Next-Generation Antimalarials” (ACS Infect Dis, 2020):

Assay: Toxicity liver stage against HepG2, at 10uM
Type: cell-based
Parameters: test concentration 10 uM, cell line HepG2-A16-CD81EGFP
Conditions: human, HepG2-A16-CD81EGFP cells; read-out: INHIBITION
Outline: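 Uninfected HepG2-A16-CD81EGFP cells, 3 × 10^3 per well, 1536-well, plated on prespotted compound at 10 μM final, parasite-free screening media added to match infected plates; puromycin 10 μM positive, DMSO 0.5% negative; run in parallel with 48 h PbLuc assay at 37 °C, 5% CO2; viability by CellTiter-Glo luminescence, normalized to controls.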

Compound	cytotoxicity at 10 µM
Cc1nc2ccn(C(C)C)c(=O)c2cc1C(=O)O	-43.6%
O=C(CCn1ccc2cc(Br)ccc21)NC[C@@H]1CCCN2CCCC[C@H]12	8.35%
O=c1c(NCc2ccco2)c(NCC(O)CN2CCOCC2)c1=O (stereo unspecified)	-55.8%
COC[C@]12COC[C@H]1CN(C(=O)C1CC(F)(F)C1)C2	5.83%
CCC1=N[C@@]2(CC[C@@H]3CN(C(=O)NCC(C)C)C[C@@H]32)C(=O)N1CCOC	10.3%
Cc1ccc(C)c(NC(=O)Cn2cc(I)cn2)c1	7.72%
CCc1ccccc1N1CC(c2nnc(N)s2)CC1=O (stereo unspecified)	0.502%
CC(=O)N1CCN(C)CC(COCc2ccccc2)C1 (stereo unspecified)	-4.79%
CC(=O)N1CC2(CCCN(Cc3ccc(Cl)cc3)C2)Cc2ccccc21 (stereo unspecified)	10.6%
Fc1cccc2c1CCC2NCc1ccc(N2CCOCC2)cc1 (stereo unspecified)	-14.7%
Cc1cc(N2CCC(NS(C)(=O)=O)CC2)nc(C(C)C)n1	-3.36%
CCN(Cc1cccc(Cl)c1)Cc1ncc(C(C)(C)C)o1	11.2%
Cc1ccc(CCCC(=O)N2CC(=O)Nc3cccnc32)s1	-36.6%
Cc1cc(NC(N)=O)ccc1OCC(F)(F)F	-0.883%
Cc1cnn(C2CN(CCCOc3ccc(C#N)cc3)C2)c1	4.09%
Cc1c(COC(C)C)cccc1NC(=O)N1CCCC(CO)C1 (stereo unspecified)	-5.44%
Cc1ccc2ncn(CC(O)CN3CCC(C)CC3)c(=O)c2c1 (stereo unspecified)	-0.539%
O=C(c1sccc1C1CC1)N1CCN(c2ncccn2)CC1	-6.87%
O=C(c1ccc(-n2cccn2)c(F)c1)N1CCCN2CCCC2C1 (stereo unspecified)	-3.9%
Cc1cc(NC2CCc3nc(C(C)C)nn3C2)n2ncnc2n1 (stereo unspecified)	13.4%
O=C(Cc1ccc2c(c1)OCO2)N1CCN(c2ccncc2)CC1	-22.9%
CCn1cnnc1C1CCN(C(=O)c2ccc(OC(C)C)nc2)CC1	1.14%
CC(C)(C)OCCN(Cc1cccc(O)c1)C1CCC(O)CC1 (stereo unspecified)	8.22%

Compound	cytotoxicity at 10 µM
CCn1ccnc1S(=O)(=O)Cc1ccc(C(N)=O)cc1	-3.8%
COc1ccc(CNC(=O)c2ccc(Br)cn2)cc1	-18%
CC(=O)NCCC(=O)Nc1sccc1C(=O)C(C)(C)C	-46.3%
CN(C)c1ncc(CNC(=O)Nc2ccccc2F)n1C	-46.9%
CC(C1CC1)N(C)C(=O)CCn1cccn1 (stereo unspecified)	-2.37%
CN(C)c1ccc(CCCNC(=O)Nc2ccc(C#N)cc2)cc1	-1.14%
CC(C)C1CN(Cc2nccn2C)CCC(=O)N1CC1CC1 (stereo unspecified)	-13.7%
Cc1ccc(CN(Cc2ccccn2)C(=O)CCC2CCCN(C)C2)s1 (stereo unspecified)	18.3%
Cc1cccnc1N1CCN(C(=O)CCc2ccccn2)CC1	-12.1%
Cc1ccc([C@@H]2CN(C(=O)CCc3ccco3)C[C@H]2N(C)C)cc1	3.13%
CN1CCC(Cc2noc(CC3CC3)n2)CC1	-9.96%
CSc1ccc(CNC(=O)C2CC(=O)N(C(C)(C)C)C2)cc1 (stereo unspecified)	4.69%
COc1ccnc(N2CCC3(CCCN(C(C)C)C3=O)C2)n1 (stereo unspecified)	-8.7%
CC(C)Cc1cc(-c2cc(-c3ccc[nH]3)nc(N)c2C#N)n[nH]1	14.3%
COc1cc(C)cc(C(C(=O)O)N(C)Cc2cnn(C)c2)c1OC (stereo unspecified)	7.87%
CN(C)CC1(O)CCN(S(=O)(=O)c2ccc(F)c(F)c2)C1 (stereo unspecified)	-0.954%
CC(Cn1ccnc1)NC(=O)N1CCN(Cc2cccs2)CC1 (stereo unspecified)	-5.36%
CCN(Cc1cccc(C)c1)Cc1nc2c(cnn2C)c(=O)[nH]1	-21.6%
COc1cccc(-n2nnc(C(=O)N3CCNC(=O)C3)c2C)c1	-10.3%
CN(C)C1CCN(C(=O)c2cc3c(s2)CCN3C(=O)C2CC2)CC1	9.61%
CN1[C@H](CN2CCCC2)C[C@@H]2CN(C(=O)Cc3cccs3)CC[C@@H]21	4.99%
CNC(=O)c1cnc2n1CCN(Cc1cccnc1)C2	8.88%
O=C(NCC1Cn2nnc(-c3ccncc3)c2CO1)c1ccsc1 (stereo unspecified)	11.1%
